One assay relates to Cell line. Kind of assay: Inhibition of proliferation in NCI panel of 60 human cell lines (Range is 20-80 uM). It counts as functional.
Assay [1] has as its target Receptor tyrosine-protein kinase erbB-2. Kind of assay: Inhibition of c-erbB2 receptor.
For a further assay, the system named is MDA-MB-468. Kind of assay: Inhibition of MDA-468 human breast tumor cell proliferation. It is filed as functional, cell-based. The procedure, abridged: (§1)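 Seven-day MTT assay at 250-300 cells/well in RPMI 1640 with 10% FCS. After a 24-h drug-free attachment at 37 °C/5% CO₂, drug was added at 1 nM-100 µM (final DMSO <0.25%). MTT was added at a final 400 µg/mL for 4 h, formazan was dissolved in DMSO-glycine (4:1) and absorbance read at 550 nm. IC50 is the mean of at least three experiments.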

A further assay concerns SK-BR-3. Kind of assay: Inhibition of SBBr3 human breast tumor cell proliferation. It is filed as functional, cell-based. The procedure, abridged: as §1
A further assay has as its system ZR-75-1. In words: Inhibition of ZR-75-1 human breast tumor cell proliferation. It is filed as functional, cell-based. An outline of the steps:
as §1

The subject of assay [2] is MCF7. In words: Inhibition of MCF-7/adr human breast tumor cell proliferation. It counts as functional, cell-based. The procedure, abridged:
as §1

Assay [3] relates to MCF7. Kind of assay: (§2) Inhibition of MCF-7 human breast tumor cell proliferation. It counts as functional, cell-based. An outline of the steps:
as §1

In another assay the test system is MDA-MB-231. Kind of assay: Inhibition of MDA-231 human breast tumor cell proliferation. It is filed as functional, cell-based. The procedure, abridged:
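MTT assay, 7-day continuous drug exposure. Cells seeded at 250-300 cells/well in RPMI 1640 with 10% FCS and penicillin/streptomycin, attached over 24 h drug-free at 37 °C/5% CO2. Drug range 1 nM-100 µM from DMSO stocks, final DMSO <0.25%. MTT 400 µg/mL final for 4 h, formazan dissolved in DMSO-glycine, absorbance 550 nm. IC50 is the mean of at least three experiments.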

Assay [4] has as its system MCF7. Kind of assay: Inhibition of TGF-alpha stimulated MCF-7 human breast tumor cell proliferation. It counts as functional, cell-based. The procedure, abridged: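 MCF-7 cells, 5 × 10³/well, were plated in phenol red-free RPMI 1640 with 5% charcoal-stripped FCS and allowed to attach overnight. Growth factor (IGF-I, IGF-II or TGF-α, as the line names) was then added together with drug. Cells grew a further 7 days, and viable cells were counted by MTT. IC50 is the mean of at least three experiments.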

Assay [5] deals with MCF7. The description is as §2. It is filed as functional, cell-based. An outline of the steps:
as §1
The source holds these as a separate data set.

In the next assay the test system is T47D. In words: Inhibition of T47D human breast tumor cell proliferation. It is filed as functional, cell-based. The procedure, abridged:
as §1

Broadly, the GI50 is the concentration giving 50% growth inhibition. High values mean less potent growth inhibition, low ones more potent growth inhibition. By IC50 is commonly meant the concentration needed to halve the response being measured. Higher therefore signals lower potency.

In the assay with Cell line, `N#CC(C#N)=Cc1ccc(Oc2ccccc2)c(I)c1` returned a GI50 of 80 µM.
Molecule `COC(=O)/C(C#N)=C/c1ccc(Oc2ccccc2)c(I)c1` yielded a GI50 in the assay on Cell line of 80 µM.
On the same count and under the same terms, in the case of `N#C/C(=C\c1ccc(Oc2ccccc2)c(I)c1)C(N)=O` it was 80 µM.
`COc1cc(/C=C(\C#N)C(N)=O)cc(Sc2nc3ccccc3s2)c1O` returned a 50% inhibitory concentration (IC50) in [1] of 0.35 µM. This counts as sub-micromolar.
In the case of `N#C/C(=C\c1ccc(Oc2ccccc2)c(I)c1)C(=O)NCCCc1ccccc1`, the GI50 with Cell line turned out to be 80 µM.
For `COc1cc(C=C(C#N)C#N)cc(-c2cc(C=C(C#N)C#N)cc(OC)c2O)c1O`, it took 80 µM to inhibit growth with Cell line by half (GI50).
Same read-out and setting: in the case of `COc1cc(C(C)=O)cc(-c2cc(C(C)=O)cc(OC)c2O)c1O` it was 80 µM; in that of `COc1cc(/C=C(\C#N)C(N)=O)cc(-c2cc(/C=C(\C#N)C(N)=O)cc(OC)c2O)c1O`, 80 µM.
`COc1cc(/C=C(\C#N)c2ccccn2)ccc1O`: the concentration for half-maximal inhibition (IC50) in the assay with MDA-MB-468 was found to be 0.06 µM; in the assay with SK-BR-3, 0.5 µM; with ZR-75-1 it was 2.6 µM; with MCF7 [2], 52.8 µM; with MCF7 [3], 2.7 µM; in the assay on MDA-MB-231, 51 µM. Also, the results for the concentration for half-maximal inhibition (IC50) in the assay on MCF7 [4], in the assay on MCF7 [5] and in the assay on T47D were 2.3 µM, 0.7 µM and 6 µM, respectively.
In the assay on Cell line, `COc1cc(C=O)cc(-c2cc(C=O)cc(OC)c2O)c1O` showed a GI50 of 80 µM.
Turning to `COC(=O)/C(C#N)=C/c1cc(OC)c(O)c(-c2cc(/C=C(\C#N)C(=O)OC)cc(OC)c2O)c1`, it took 80 µM to inhibit growth in the assay with Cell line by half (GI50).
On to `COC(=O)c1cc(OC)c(O)c(-c2cc(C(=O)OC)cc(OC)c2O)c1`, for which, in the assay with Cell line, the GI50 turned out to be 80 µM.
Turning to `N#C/C(=C\c1ccc(Oc2ccccc2)c(I)c1)c1ccccn1`, the IC50 in the assay with MDA-MB-468 was 0.3 µM; in the assay with SK-BR-3 it was 6.5 µM; in the assay on ZR-75-1, 24.7 µM; in the assay on MCF7 [2], 25.2 µM; in the assay on MCF7 [3] it was 41.8 µM; in the assay with MDA-MB-231 it was 39.8 µM. The figures for the IC50 in the assay with MCF7 [4], in the assay on MCF7 [5] and in the assay with T47D were 41 µM, 20 µM and 48.7 µM, respectively.
Take `COc1cc(/C=C(\C#N)c2ccccn2)cc(-c2cc(/C=C(\C#N)c3ccccn3)cc(OC)c2O)c1O`: it took 80 µM to inhibit growth in the assay with Cell line by half (GI50).
In turn, `CCOc1cc(C=C(C#N)C#N)cc(-c2cc(C=C(C#N)C#N)cc(OCC)c2O)c1O` came in with a concentration for 50% growth inhibition (GI50) in the assay on Cell line of 80 µM. This counts as double-digit micromolar.
In the case of `N#C/C(=C\c1ccc(O)cc1)c1ccccn1`, the IC50 turned out to be 0.45 µM with MDA-MB-468; 7.8 µM with SK-BR-3; 48.5 µM in the assay on ZR-75-1; 51.2 µM in the assay on MCF7 [2]; 73.8 µM in the assay on MCF7 [3]; 40.3 µM with MDA-MB-231. Moreover, the values for the IC50 in the assay on MCF7 [4], in the assay on MCF7 [5] and in the assay with T47D were 67.7 µM, 15 µM and 36.3 µM, respectively.
Consider `COC1=C2C[C@@H](C)C[C@H](OC)[C@H](O)[C@@H](C)/C=C(\C)[C@H](OC(N)=O)[C@@H](OC)/C=C\C=C(/C)C(=O)NC(=CC1=O)C2=O` [GELDANAMYCIN], for which growth in the assay with Cell line was halved (GI50) at 0.327 µM.
